The record followed here is ChEMBL document CHEMBL5154713, “Illuminating a Dark Kinase: Structure-Guided Design, Synthesis, and Evaluation of a Potent Nek1 Inhibitor and Its Effects on the Embryonic Zebrafish Pronephros” (J Med Chem, 2022).

In series [1] the target is MAP kinase-activated protein kinase 5 (Homo sapiens) (UniProt Q8IW41). Put plainly: Inhibition of human full length PRAK assessed as residual activity at 1 uM using KKLRRTLSVA as substrate incubated for 40 mins in presence of [gamma 33P]-ATP by radiometric scintillation counting assay relative to control. In a few lines:
(§1)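 Commercial radiometric panel of 50 kinases. Each recombinant human kinase was tested at a single compound concentration of 1 μM. ATP was set within 15 μM of the apparent Km for ATP for each kinase. Residual activity is relative to control and is the mean of two independent experiments.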

The target of series [2] is T1, Serine/threonine-protein kinase Nek1 (Homo sapiens, UniProt Q96PY6).
T1 sequence (Q96PY6 whole entry): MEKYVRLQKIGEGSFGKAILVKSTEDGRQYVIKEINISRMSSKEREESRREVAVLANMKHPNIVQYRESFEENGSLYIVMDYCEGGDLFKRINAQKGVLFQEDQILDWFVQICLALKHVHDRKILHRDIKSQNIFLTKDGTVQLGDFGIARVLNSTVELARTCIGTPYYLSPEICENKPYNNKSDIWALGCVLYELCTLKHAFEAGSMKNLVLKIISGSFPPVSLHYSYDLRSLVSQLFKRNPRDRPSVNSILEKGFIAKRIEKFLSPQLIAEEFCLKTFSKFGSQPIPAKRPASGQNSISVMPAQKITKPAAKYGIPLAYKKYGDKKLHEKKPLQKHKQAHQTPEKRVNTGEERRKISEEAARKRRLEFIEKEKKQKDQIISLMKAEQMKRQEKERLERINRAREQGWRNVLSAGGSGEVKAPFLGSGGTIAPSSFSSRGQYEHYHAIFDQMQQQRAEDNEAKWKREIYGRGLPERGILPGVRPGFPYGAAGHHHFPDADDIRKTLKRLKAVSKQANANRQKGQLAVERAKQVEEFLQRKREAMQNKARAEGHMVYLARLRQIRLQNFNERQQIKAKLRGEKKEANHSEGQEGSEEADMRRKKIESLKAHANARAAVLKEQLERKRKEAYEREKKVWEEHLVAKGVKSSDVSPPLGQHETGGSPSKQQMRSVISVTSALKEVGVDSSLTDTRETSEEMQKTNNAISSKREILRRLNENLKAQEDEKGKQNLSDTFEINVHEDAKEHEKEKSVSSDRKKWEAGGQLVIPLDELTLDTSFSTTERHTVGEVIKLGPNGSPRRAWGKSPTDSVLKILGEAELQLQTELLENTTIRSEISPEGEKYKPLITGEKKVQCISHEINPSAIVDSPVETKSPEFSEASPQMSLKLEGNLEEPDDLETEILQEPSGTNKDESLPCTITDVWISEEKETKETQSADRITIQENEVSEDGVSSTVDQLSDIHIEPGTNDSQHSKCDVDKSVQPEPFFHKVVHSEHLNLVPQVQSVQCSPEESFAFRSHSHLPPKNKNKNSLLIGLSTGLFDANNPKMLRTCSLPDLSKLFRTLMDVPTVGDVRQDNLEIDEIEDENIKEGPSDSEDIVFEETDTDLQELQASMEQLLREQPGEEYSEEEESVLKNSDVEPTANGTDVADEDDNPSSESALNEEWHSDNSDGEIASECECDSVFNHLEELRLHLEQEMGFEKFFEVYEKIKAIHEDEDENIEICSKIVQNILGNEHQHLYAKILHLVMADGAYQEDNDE
Put plainly: Inhibition of human recombinant NEK1 (1 to 505 residues) using RLGRDKYKTLRQIRQ as substrate incubated for 40 mins in presence of [gamma-33P]-ATP by radiometric scintillation counting assay. The method in brief: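 Eurofins IC50Profiler radiometric assay on recombinant human Nek1 (1−505), ATP at 10 μM or 90 μM (near Km). Nine concentrations at half-log steps from 10 μM to 1 nM, with vehicle controls. IC50 and 95% CI obtained by four-parameter nonlinear regression. Mean of two independent experiments.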

For series [3], the target named is Serine/threonine-protein kinase tousled-like 1 (Homo sapiens) (UniProt Q9UKI8). Put plainly: Inhibition of human full length recombinant TLK1 assessed as residual activity at 1 uM using casein as substrate incubated for 40 mins in presence of [gamma 33P]-ATP by radiometric scintillation counting assay relative to control. The method in brief:
as §1

Series [4] in a line: Toxicity in wild-type Zebrafish embryos assessed as effect on normal eye development at 0.05 to 30 uM measured upto 120 hrs. The arrangement: species or system Danio rerio. The note with it: in vivo, dose 0.05-30 µM. In a few lines:
(§2)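 Wild-type embryos, 15 per group with intact chorions, dosed at 6 hpf with 0.05–30 μM final concentrations in E3, diluted from a DMSO stock. Survival checked every 24 h by heartbeat over 120 h, and phenotypes assessed visually. At least triplicate, 5 replicates at 30 μM.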

For series [5], the target named is Tyrosine-protein kinase SYK (Homo sapiens) (UniProt P43405). Put plainly: Inhibition of recombinant full-length human Syk at 1 uM assessed as residual activity at 1 uM using poly(Glu, Tyr) 4:1 as substrate measured after 40 mins in presence of [gamma33P]ATP by radiometric scintillation counting method relative to control. In a few lines:
as §1

Series [6] is described as follows: Permeability across apical to basolateral side in human Caco-2 cells assessed as drug recovery at pH 6.5 to 7.4 by HPLC-MS/MS analysis. The class given is ADME, cell-based. The note with it: Caco-2, pH 6.5, read-out: Drug recovery. In a few lines:
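Commercial Caco-2 assay, apical-to-basolateral direction at pH 6.5/7.4. Permeability and percent recovery taken from HPLC-MS/MS peak area response. Propranolol, labetalol, colchicine and ranitidine run in parallel as references.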
For orientation: Caco-2 monolayers are a common model of the intestinal barrier.

A short description of series [7]: Toxicity in fluorescence-labelled Zebrafish pronephron assessed as increase in impaired renal clearance at 10 to 20 uM. More on the design: species or system Danio rerio. The note with it: in vivo, dose 10-20 µM. In a few lines: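 Wild-type embryos exposed from 6 hpf to E3/0.2% DMSO controls or 10 and 20 μM compound, in E3 with 75 μM PTU. At 48 h, 100 nM PT-Yellow for 20 min, washed, then returned to compound up to 96 h total. Anesthetized embryos imaged in agarose molds by widefield microscopy, 33 Z-slices. Tubule fluorescence and area quantified from summed deconvolved projections. n = 3–5.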

The nature of series [8]: Toxicity in wild-type Zebrafish embryos assessed as effect on body curvature at 0.05 to 30 uM measured upto 120 hrs. The arrangement: species or system Danio rerio. Conditions: in vivo, dose 0.05-30 µM. The method in brief:
as §2

In series [9] the target is Mitogen-activated protein kinase kinase kinase 5 (Homo sapiens) (UniProt Q99683). Put plainly: Inhibition of recombinant human ASK1 (649 to 946 residues) assessed as residual activity at 1 uM using myelin basic protein as substrate measured after 40 mins in presence of [gamma33P]ATP by radiometric scintillation counting method. In a few lines:
as §1

Series [10] deals with RAF proto-oncogene serine/threonine-protein kinase (Homo sapiens), P04049 [Y340D,Y341D]. Put plainly: Inhibition of human c-Raf (Raf-1) Y340D/Y341D mutant (306 to end) as residual activity at 1 uM using inactive MEK1 as substrate incubated for 40 mins in presence of [gamma 33P]-ATP by radiometric scintillation counting assay relative to control. In a few lines: as §1
Series [11] concerns the target Protein kinase C alpha type (Homo sapiens) (UniProt P17252). Put plainly: Inhibition of recombinant human full length PKCalpha assessed as residual activity at 1 uM using histone H1 as substrate measured after 40 mins in presence of [gamma33P]ATP by radiometric scintillation counting method relative to control. In a few lines: as §1

Sequence of MAP kinase-activated protein kinase 5 (Homo sapiens) (Q8IW41 whole entry): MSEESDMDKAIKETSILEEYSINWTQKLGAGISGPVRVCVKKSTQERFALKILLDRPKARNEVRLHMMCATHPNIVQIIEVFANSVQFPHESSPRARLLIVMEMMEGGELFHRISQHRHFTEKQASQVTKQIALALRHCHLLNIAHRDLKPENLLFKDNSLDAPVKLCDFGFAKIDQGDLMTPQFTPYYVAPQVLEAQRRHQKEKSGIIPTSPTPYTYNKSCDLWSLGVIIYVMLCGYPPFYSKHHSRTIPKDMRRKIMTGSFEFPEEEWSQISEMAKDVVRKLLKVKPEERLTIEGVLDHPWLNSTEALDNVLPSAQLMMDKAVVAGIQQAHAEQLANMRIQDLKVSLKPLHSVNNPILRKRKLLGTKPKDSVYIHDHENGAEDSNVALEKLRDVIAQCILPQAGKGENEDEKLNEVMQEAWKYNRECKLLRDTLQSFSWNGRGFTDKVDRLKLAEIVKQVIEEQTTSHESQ
Sequence of Serine/threonine-protein kinase tousled-like 1 (Homo sapiens) (Q9UKI8 whole entry): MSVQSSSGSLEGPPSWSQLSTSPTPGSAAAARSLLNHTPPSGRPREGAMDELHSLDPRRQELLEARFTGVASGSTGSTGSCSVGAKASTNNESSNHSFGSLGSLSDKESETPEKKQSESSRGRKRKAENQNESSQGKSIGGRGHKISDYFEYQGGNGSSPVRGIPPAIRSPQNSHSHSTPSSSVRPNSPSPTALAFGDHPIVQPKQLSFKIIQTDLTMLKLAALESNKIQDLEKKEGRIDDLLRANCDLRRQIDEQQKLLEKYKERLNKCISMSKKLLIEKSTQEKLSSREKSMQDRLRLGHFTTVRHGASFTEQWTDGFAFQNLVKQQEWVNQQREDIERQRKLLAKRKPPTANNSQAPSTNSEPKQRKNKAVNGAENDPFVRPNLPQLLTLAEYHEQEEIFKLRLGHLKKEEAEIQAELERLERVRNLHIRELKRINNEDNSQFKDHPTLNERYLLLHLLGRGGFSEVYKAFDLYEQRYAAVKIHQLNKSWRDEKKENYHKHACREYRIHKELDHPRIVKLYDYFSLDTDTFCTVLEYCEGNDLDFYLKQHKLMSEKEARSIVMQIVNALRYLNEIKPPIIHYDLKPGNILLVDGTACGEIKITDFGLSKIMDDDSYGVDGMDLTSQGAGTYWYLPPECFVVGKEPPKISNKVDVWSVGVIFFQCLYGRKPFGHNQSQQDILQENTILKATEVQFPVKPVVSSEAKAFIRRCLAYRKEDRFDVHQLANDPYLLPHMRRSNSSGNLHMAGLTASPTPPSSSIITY
Sequence of Mitogen-activated protein kinase kinase kinase 5 (Homo sapiens) (Q99683 whole entry, the tested form may be a part): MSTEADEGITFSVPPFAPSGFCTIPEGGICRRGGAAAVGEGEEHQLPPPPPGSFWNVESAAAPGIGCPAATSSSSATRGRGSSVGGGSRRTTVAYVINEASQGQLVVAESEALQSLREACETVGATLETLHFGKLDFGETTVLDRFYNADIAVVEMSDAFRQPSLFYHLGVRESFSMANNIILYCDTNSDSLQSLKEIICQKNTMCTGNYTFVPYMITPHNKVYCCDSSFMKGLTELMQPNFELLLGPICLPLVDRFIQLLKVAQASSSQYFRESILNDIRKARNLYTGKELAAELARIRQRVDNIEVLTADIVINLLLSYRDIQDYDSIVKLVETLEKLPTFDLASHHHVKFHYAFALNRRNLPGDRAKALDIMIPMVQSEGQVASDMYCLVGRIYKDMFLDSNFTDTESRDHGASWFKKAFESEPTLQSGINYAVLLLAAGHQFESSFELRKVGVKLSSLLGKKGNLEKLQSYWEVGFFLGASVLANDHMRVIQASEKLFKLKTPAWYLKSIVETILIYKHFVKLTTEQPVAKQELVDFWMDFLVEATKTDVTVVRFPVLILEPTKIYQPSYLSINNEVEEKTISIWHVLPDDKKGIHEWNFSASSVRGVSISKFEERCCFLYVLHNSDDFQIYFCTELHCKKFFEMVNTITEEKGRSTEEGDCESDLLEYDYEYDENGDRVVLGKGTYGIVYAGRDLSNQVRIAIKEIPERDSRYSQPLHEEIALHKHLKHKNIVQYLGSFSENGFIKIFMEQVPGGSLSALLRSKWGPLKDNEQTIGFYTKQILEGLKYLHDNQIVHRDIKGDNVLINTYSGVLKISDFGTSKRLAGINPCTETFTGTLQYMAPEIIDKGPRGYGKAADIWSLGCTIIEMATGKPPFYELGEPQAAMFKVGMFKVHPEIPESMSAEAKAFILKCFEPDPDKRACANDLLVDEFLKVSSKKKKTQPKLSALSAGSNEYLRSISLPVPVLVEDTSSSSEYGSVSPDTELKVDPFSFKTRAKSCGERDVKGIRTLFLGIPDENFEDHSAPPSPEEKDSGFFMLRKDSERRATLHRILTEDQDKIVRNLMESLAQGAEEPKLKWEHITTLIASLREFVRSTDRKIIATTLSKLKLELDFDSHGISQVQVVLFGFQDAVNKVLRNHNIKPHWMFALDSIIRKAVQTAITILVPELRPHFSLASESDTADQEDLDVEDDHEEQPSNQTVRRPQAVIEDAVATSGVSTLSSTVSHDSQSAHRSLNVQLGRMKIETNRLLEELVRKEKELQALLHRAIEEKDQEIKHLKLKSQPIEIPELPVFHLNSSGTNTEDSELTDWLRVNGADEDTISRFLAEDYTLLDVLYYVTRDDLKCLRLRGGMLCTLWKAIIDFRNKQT

As usually defined, the IC50 is the concentration that gives 50% inhibition. Consider `O=S(=O)(N[C@@H](CO)Cc1c[nH]c2ccccc12)c1ccc(-c2ccnc3[nH]ccc23)cc1`, for which the Activity in series [1] is over 75%; in [3] it was over 75%; in series [4], “Non-Toxic”; in series [5] it was over 75%; in [7], “Toxic”; in series [8], “Non-Toxic”. Moreover, the Activity in [9], in series [10] and in series [11] was over 75% each time. For the same compound, in series [2], the IC50 worked out at 0.33 µM. The recovery in [6] stood at 45%.
